Measurements taken from ChEMBL document CHEMBL1130393, “Antitumor agents. 178. Synthesis and biological evaluation of substituted 2-aryl-1,8-naphthyridin-4(1H)-ones as antitumor agents that inhibit tubulin polymerization” (J Med Chem, 1997).

Tests used:
[1] = test system: PC-3; test: In vitro antitumor activity against PC-3 tumor cell lines; assay type: functional; conditions: Homo sapiens
[2] = test system: Panel CNS (Carcinoma cell lines); test: log molar concentration required to cause total growth inhibition of CNS cancer cell lines; assay type: functional; conditions: Homo sapiens, read-out: Log TGI (converted)
Procedure, shortened: (§1)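 TGI from the NCI 60 human tumor cell line in vitro screen: log of the molar drug concentration causing total growth inhibition, reported for the named cell panel.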

[3] = test system: Panel ovarian (Carcinoma cell lines); test: log molar concentration required to cause total growth inhibition of ovarian tumor cell lines; assay type: functional; conditions: Homo sapiens, read-out: Log TGI (converted); procedure, shortened: as §1
[4] = test system: Panel prostate (Carcinoma cell lines); test: log molar concentration required to cause total growth inhibition of prostate tumor cell lines; assay type: functional; conditions: Homo sapiens, read-out: Log TGI (converted); procedure, shortened: as §1
[5] = test system: SF-295; test: In vitro antitumor activity against SF-295 tumor cell lines; assay type: functional; conditions: Homo sapiens
[6] = test system: MDA-N; test: In vitro antitumor activity against MDA-N tumor cell lines; assay type: functional; conditions: Homo sapiens
[7] = test system: SK-MEL-5; test: In vitro antitumor activity against SK-MEL-5 tumor cell lines; assay type: functional; conditions: Homo sapiens
[8] = test system: OVCAR-3; test: In vitro antitumor activity against OVCAR-3 tumor cell lines; assay type: functional; conditions: Homo sapiens
[9] = test system: HL-60; test: In vitro antitumor activity against HL-60(TB) tumor cell lines; assay type: functional; conditions: Homo sapiens
[10] = test system: NCI-H460; test: In vitro antitumor activity against NCI-H460 tumor cell lines; assay type: functional; conditions: Homo sapiens
[11] = test system: NSCLC; test: log molar concentration required to cause total growth inhibition of non-small cell lung tumor cell lines; assay type: functional; conditions: Homo sapiens, read-out: Log TGI (converted); procedure, shortened: as §1
[12] = test system: Panel renal (Carcinoma cell lines); test: log molar concentration required to cause total growth inhibition of renal tumor cell lines; assay type: functional; conditions: Homo sapiens, read-out: Log TGI (converted); procedure, shortened: as §1
[13] = molecular target: Tubulin (Bos taurus, UniProt Q6B856+Q862L2+Q862F3); test: Inhibition of tubulin polymerization; assay type: functional
[14] = test system: Panel breast (Carcinoma cell lines); test: log molar concentration required to cause total growth inhibition of breast tumor cell lines; assay type: functional; conditions: Homo sapiens, read-out: Log TGI (converted); procedure, shortened: as §1
[15] = test system: HCT-116; test: In vitro antitumor activity against HCT116 tumor cell lines; assay type: functional; conditions: Homo sapiens
[16] = test system: Melanoma tumor cell line; test: log molar concentration required to cause total growth inhibition of melanomicell lines; assay type: functional; conditions: Homo sapiens, read-out: Log TGI (converted); procedure, shortened: as §1
[17] = test system: U-251; test: In vitro antitumor activity against U-251 tumor cell lines; assay type: functional; conditions: Homo sapiens
[18] = test system: Panel colon (Carcinoma cell lines); test: log molar concentration required to cause total growth inhibition of colon tumor cell lines; assay type: functional; conditions: Homo sapiens, read-out: Log TGI (converted); procedure, shortened: as §1
[19] = molecular target: Tubulin (Bos taurus) (UniProt Q6B856+Q862L2+Q862F3); test: Inhibition of radiolabeled colchicine binding to tubulin; assay type: protein assay; design: concentration or dose not given beside the values; conditions: concentration not given here
Procedure, shortened: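 Measured by DEAE-cellulose filter binding. The 0.1 mL mixture held bovine brain tubulin 1.0 µM, 1.0 M monosodium glutamate (pH 6.6), 1 mM MgCl2, 0.1 mM GTP, 5.0 µM [3H]colchicine, 5% DMSO and inhibitor at 5.0 µM. It was incubated 20 min at 37 °C, filtered through two DEAE-cellulose papers, washed with water and counted by liquid scintillation.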

[20] = test system: Tumor Cell line; test: (§2) In vitro antitumor activity against NCI 's human tumor cell lines; assay type: functional; conditions: read-out: Average log GI50 (converted)
Procedure, shortened: (§3)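 NCI in vitro screen of 60 human tumor cell lines. […] The value is calculated from all cell lines tested.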

[21] = test system: leukaemia cell line; test: (§4) log molar concentration required to cause total growth inhibition of leukemic tumor cell lines; assay type: functional; conditions: Homo sapiens, read-out: Log TGI (converted); procedure, shortened: as §1
[22] = test system: Tumor Cell line; test: log molar concentration required to cause total growth inhibition of NCI 's human tumor cell lines; assay type: functional; conditions: read-out: Log TGI (converted)
Procedure, shortened: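 NCI 60 human tumor cell line in vitro screen. TGI is the log molar concentration giving total growth inhibition, calculated from all cell lines tested.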

[23] = test system: MDA-MB-435; test: In vitro antitumor activity against MDA-MB-435 NCI 's human tumor cell lines; assay type: functional
[24] = test system: CAKI-1; test: In vitro antitumor activity against CAKI-1 tumor cell lines; assay type: functional; conditions: Homo sapiens
[25] = test system: Panel CNS (Carcinoma cell lines); test: log molar concentration required to cause total growth inhibition of CNS cancer tumor cell lines; assay type: functional; conditions: Homo sapiens, read-out: Log TGI (converted); procedure, shortened: as §1
[26] = test system: Melanoma tumor cell line; test: log molar concentration required to cause total growth inhibition of melanomic tumor cell lines; assay type: functional; conditions: Homo sapiens, read-out: Log TGI (converted); procedure, shortened: as §1
[27] = test system: Leukemic tumor cell line; test: as §4; assay type: functional; conditions: Homo sapiens, read-out: Log TGI (converted); procedure, shortened: as §1
[28] = test system: MDA-N; test: in vitro antitumor activity against MDA-N tumor cell lines; assay type: functional; conditions: Homo sapiens
[29] = test system: OVCAR-3; test: in vitro antitumor activity against OVCAR-3 tumor cell lines; assay type: functional; conditions: Homo sapiens
[30] = test system: Tumor Cell line; test: in vitro antitumor activity against NCI 's human tumor cell lines; assay type: functional; conditions: read-out: Average log GI50 (converted); procedure, shortened: as §3
[31] = test system: U-251; test: in vitro antitumor activity against U-251 tumor cell lines; assay type: functional; conditions: Homo sapiens
[32] = test system: MDA-MB-435; test: in vitro antitumor activity against MAD-MB-435NCI 's human tumor cell lines; assay type: functional
[33] = test system: SF-295; test: in vitro antitumor activity against SF-295 tumor cell lines; assay type: functional; conditions: Homo sapiens
[34] = test system: HCT-116; test: in vitro antitumor activity against HCT116 tumor cell lines; assay type: functional; conditions: Homo sapiens
[35] = test system: NCI-H460; test: in vitro antitumor activity against NCI-H460 tumor cell lines; assay type: functional; conditions: Homo sapiens
[36] = test system: SK-MEL-5; test: in vitro antitumor activity against SK-MEL-5 tumor cell lines; assay type: functional; conditions: Homo sapiens
[37] = test system: CAKI-1; test: in vitro antitumor activity against CAKI-1 tumor cell lines; assay type: functional; conditions: Homo sapiens
[38] = test system: Tumor Cell line; test: as §4; assay type: functional; conditions: Homo sapiens, read-out: Log TGI (converted); procedure, shortened: as §1
[39] = test system: HL-60; test: in vitro antitumor activity against HL-60(TB) tumor cell lines; assay type: functional; conditions: Homo sapiens
[40] = test system: PC-3; test: in vitro antitumor activity against PC-3 tumor cell lines; assay type: functional; conditions: Homo sapiens
[41] = test system: Tumor Cell line; test: as §2; assay type: functional
Procedure, shortened: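 Tested in the NCI 60 human tumor cell line in vitro screen. […] The value is calculated from all cell lines tested, as an average log GI50.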

Compound | GI50 [1] [nM] | TGI [3] [nM] | TGI [4] [nM] | GI50 [5] [nM] | GI50 [6] [nM] | GI50 [7] [nM] | GI50 [8] [nM] | GI50 [9] [nM] | GI50 [10] [nM] | TGI [11] [nM] | TGI [12] [nM] | IC50 [13] [nM] | TGI [14] [nM] | GI50 [15] [nM] | GI50 [17] [nM] | TGI [18] [nM] | inhibition [19] [%] | GI50 [20] [nM] | TGI [22] [nM] | GI50 [23] [nM] | also measured
Cc1cnc2[nH]c(-c3cccc(Cl)c3)cc(=O)c2c1 | > 100000 | 15800 | > 100000 | 25.1 | > 100000 | 70.8 | 22.4 | 30.9 | 50.1 | 44700 | 87100 | 720 | 12900 | 30.2 | 69.2 | 9550 | 33 | 269 | 30900 | < 10 | TGI [2]: 1910 nM; TGI [16]: 47900 nM; TGI [21]: 72400 nM; GI50 [24]: 42.7 nM
Cc1cnc2[nH]c(-c3cccc(F)c3)cc(=O)c2c1 | 34.7 | 26900 | 692 | 27.5 | 11.8 | 28.2 | 13.5 | 20.4 | 38.9 | 16200 | 55000 | 630 | 537 | 24 | 40.7 | 324 | 43 | 50.1 | 5130 | < 10 | TGI [25]: 3090 nM; TGI [26]: 32400 nM; TGI [27]: 2690 nM; GI50 [24]: 28.2 nM
Cc1ccnc2nc(-c3cccc(Cl)c3)cc(O)c12 | 15.5 | 27500 | 2340 | 40.7 | 11.8 | 41.7 | 31.6 | < 10 | 38.9 | 100000 | 69200 | 1000 | 813 | 15.8 | 52.5 | 12000 | 32 | 158 | 25700 | < 10 | TGI [25]: 18200 nM; TGI [26]: 70800 nM; TGI [27]: 100000 nM; GI50 [24]: 33.1 nM
Oc1cc(-c2cccc(Cl)c2)nc2ncccc12 | – | 31600 | 2630 | – | – | – | – | – | – | 85100 | 49000 | 1500 | 1170 | – | – | 16200 | – | – | 24000 | – | GI50 [28]: 17.4 nM; GI50 [29]: 45.7 nM; TGI [2]: 16600 nM; GI50 [30]: 229 nM; TGI [26]: 97700 nM; GI50 [31]: 145 nM; GI50 [32]: < 10 nM; GI50 [33]: 63.1 nM; GI50 [34]: 28.8 nM; GI50 [35]: 87.1 nM; GI50 [36]: 52.5 nM; GI50 [37]: 56.2 nM; TGI [38]: 38900 nM; GI50 [39]: 10.5 nM; GI50 [40]: 22.4 nM
COc1cc([C@@H]2c3cc4c(cc3[C@H](O)[C@H]3COC(=O)[C@H]23)OCO4)cc(OC)c1OC [PODOFILOX] | – | – | – | – | – | – | – | – | – | – | – | – | – | – | – | – | 76 | – | – | – | average log GI50 [41]: -7.54 M
Cc1cccc(-c2cc(O)c3cccnc3n2)c1 | – | – | – | – | – | – | – | – | – | – | – | 3300 | – | – | – | – | – | – | – | – | GI50 [28]: < 10 nM; GI50 [29]: 41.7 nM; GI50 [30]: 95.5 nM; GI50 [31]: 44.7 nM; GI50 [32]: < 10 nM; GI50 [33]: 37.1 nM; GI50 [34]: 22.4 nM; GI50 [35]: 25.7 nM; GI50 [36]: 25.7 nM; GI50 [37]: 37.1 nM; GI50 [39]: 19.1 nM; GI50 [40]: 42.7 nM
